Compound activity as filed in PubChem BioAssay.
Shown are actives, neighbours in structure and some others; about 2.4% of the full set was active somewhere.
MT stabilizer – microtubule stabilizers in HeLa cells, primary screen, imaging, high-content imaging; AID 2205, 2009; % tubulin-high responders, % at 10 µM; 200,000 compounds, 0.83% hits; HeLa tubulin immunostaining HCS, 24 h; share of cells brighter than vehicle mean+2SD;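 active means plate Z-score above 3 for both tubulin-high and condensed-nucleus cell shares, with cell loss under 80%, at 10 µM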;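 further: anti alpha tubulin signal scored within the nucleus-defined area of each cell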
HSV augment – enhancers of HSV replication in host cells, fold increase, host cell viability. HSV replication augmentation in cells. AID 1956, 2009. maximum fold increase. 220,000 compounds, 0.005% hits; in the data active means maximum fold increase above about 1.5; inconclusive means no clear call, values can overlap the other calls; tested in PC3 cells
b-catenin transl – modulators of beta-catenin nuclear translocation, primary screen, imaging, HeLa cells, immunofluorescence, high-content; nuclear translocation activity, % at 5 µM; 190,000 compounds, 0.3% hits;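 active means nuclear translocation activity above 50% at 5 µM, with a well cell count of 50 or more; inconclusive means wells under 50 cells across six images, flagged as toxic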;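 further: per-cell ratio of nuclear to cytoplasmic median beta-catenin stain intensity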
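Signal – beta-catenin immunofluorescence imaging with DAPI · Test system – human HeLa cell line · Dosing – 5 µM primary single dose, 0.1% DMSO, 0.02–20 µM confirmation series · Measure – % activation, nuclear-to-cytoplasmic median beta-catenin signal ratio per cell · Incubation – 24 h compound exposure at 37°C, 5% CO2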
INS promoter inh – inhibitors of insulin promoter-driven GFP, primary screen, imaging, TRM-6 cells, eGFP reporter, cell count. reporter expression induced with tamoxifen. inhibition, % at 2 µM. 130,000 compounds, 0.9% hits. AID 1273, 2008;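 active means inhibition above the mean plus 3 SD, with well images judged a real hit on visual review, cut at about 60% in these data, passing the limit was not always enough; inconclusive means inhibition over the cutoff but images rejected on review; inactive means inhibition not above the cutoff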
ROMK mod – ROMK potassium channel modulators, primary screen, cell-based, thallium flux, MLSMR library | ATP-sensitive inward rectifier potassium channel 1 (Homo sapiens), P48048 | Tet-inducible ROMK, thallium flux fluorescence; actives lie on both sides | B-score at 10 µM | 130,000 compounds, 2% hits | AID 1918, 2009;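 active means signal ratio slope over the read window, or its plate-corrected B-score, at least 3 SD from the plate mean, either direction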;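 further: B-score of the F/F0 ratio slope over 7 to 12 s after thallium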
Target sequence (P48048 whole entry, looked up): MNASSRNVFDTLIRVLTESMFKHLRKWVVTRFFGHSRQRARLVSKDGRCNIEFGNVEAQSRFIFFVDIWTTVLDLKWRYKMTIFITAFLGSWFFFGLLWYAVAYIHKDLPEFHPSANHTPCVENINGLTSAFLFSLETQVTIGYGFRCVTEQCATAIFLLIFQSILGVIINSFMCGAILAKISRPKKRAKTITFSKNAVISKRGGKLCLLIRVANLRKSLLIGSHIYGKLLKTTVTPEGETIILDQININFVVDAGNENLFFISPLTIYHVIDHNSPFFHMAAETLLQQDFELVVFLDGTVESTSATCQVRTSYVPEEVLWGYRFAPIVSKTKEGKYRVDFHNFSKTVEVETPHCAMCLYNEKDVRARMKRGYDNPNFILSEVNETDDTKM
ROMK hit retest – ROMK channel modulator hit retest, confirmation, cell-based, thallium flux, duplicate, resupplied hits. 3,000 compounds, 54% hits. fluorescence ratio; hits give low values. normalized thallium flux (F/F0 slope) at 10 µM. shares compounds with ROMK mod;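 active means Flux at 10 µM at least 3 SD below or above vehicle control mean in one or both replicates; inconclusive means no clear call, values can overlap the other calls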
Large screens that a line does not name were inactive (follow-up assays come after a bar, where shown).

CC(=O)c1ccc(N2CCN(C(=O)COc3ccc(F)cc3)CC2)c(F)c1	ROMK mod -2.8 | ROMK hit retest 0.061
COc1ccc(OC)c(NC(=O)CSc2nc3ccccc3c3nc4ccccc4n23)c1	none (no result: INS promoter inh, ROMK mod)
CCOC(=O)c1ccc(NC(=O)N2CCN(Cc3ccccc3)CC2)cc1	none
CN(Cc1ccccc1)S(=O)(=O)c1ccc(Cl)c(C(=O)NCc2ccc3c(c2)OCO3)c1	none
Cc1ccc(-c2csc(/C(C#N)=C(\O)CCl)n2)cc1	ROMK mod -3.32 | ROMK hit retest inconclusive
Cc1ccc(NC2=C(C(=O)c3ccccc3)N(C)S(=O)(=O)c3ccccc32)cc1	HSV augment inconclusive (no result: ROMK mod)
O=c1[nH]c(C(F)(F)F)nc2c1nnn2Cc1ccccc1F	ROMK mod 3.41 (no result: b-catenin transl) | ROMK hit retest inactive
N/C(=N/OC(=O)c1ccccc1Cl)c1ncc([N+](=O)[O-])s1	none (no result: MT stabilizer, INS promoter inh)
O=C1CCCCCN1Sc1ccccc1	none (no result: INS promoter inh, ROMK mod) | ROMK hit retest 0.043
Cc1ccc2c(c1)C(c1ccccc1)CC(=O)O2 (stereo unspecified)	none (no result: MT stabilizer, INS promoter inh, ROMK mod)
N#CC1=C(N)Oc2c(ccc3cccnc23)C1c1cccnc1 (stereo unspecified)	MT stabilizer 22, b-catenin transl 56, ROMK mod 3.6 (no result: HSV augment) | ROMK hit retest inconclusive
O=C(Oc1ccc(Nc2ncnc3ccccc23)cc1)c1cccnc1	ROMK mod -2.9 (no result: INS promoter inh) | ROMK hit retest 0.065
O=C(CS(=O)(=O)c1c[nH]c2ccccc12)N1CCc2ccccc21	none (no result: HSV augment, INS promoter inh, ROMK mod)
COc1cc(/C=C(/C#N)C(=O)Nc2ccccc2)c(Br)cc1OCc1ccc(C(=O)O)cc1	ROMK mod -4.97 (no result: MT stabilizer, INS promoter inh) | ROMK hit retest 0.0551
O=C(Cn1ncc(Cl)c(Cl)c1=O)N1CCc2ccccc21	ROMK mod -3.3 | ROMK hit retest inconclusive
Cc1ccc(NS(=O)(=O)c2ccc(-c3csc(C)n3)s2)c(C)c1	ROMK mod -11.2 (no result: MT stabilizer, INS promoter inh) | ROMK hit retest inactive
CC(=O)Nc1ccccc1Nc1nc(NCCO)nc(N2CCCC2)n1	none (no result: MT stabilizer, b-catenin transl, INS promoter inh, ROMK mod)
CCC(C)c1ccc(NC(=O)C2CC2)cc1 (stereo unspecified)	INS promoter inh inconclusive (no result: b-catenin transl, ROMK mod)
O=C(NC(Cc1c[nH]c2ccccc12)C(=O)O)c1ccccc1 (stereo unspecified)	none
COc1ccc([N+](=O)[O-])cc1NC(=O)C1CCCO1 (stereo unspecified)	none (no result: b-catenin transl, ROMK mod)
Cc1ccccc1/C=N\NC(=O)c1ccccc1-n1cccc1	none (no result: INS promoter inh)
N#CC1=C(N)N(c2ccccc2)C(c2cccc([N+](=O)[O-])c2)C1(C#N)C#N (stereo unspecified)	none (no result: ROMK mod) | ROMK hit retest 0.037
O=C(/C(=C/c1cccnc1)n1ccnc1)c1ccc(Cl)cc1Cl	ROMK mod -5.6 (no result: MT stabilizer, INS promoter inh) | ROMK hit retest 0.03
CCn1nnc(NC(=O)C(c2ccccc2)c2ccccc2)n1	ROMK mod -7.3 (no result: INS promoter inh) | ROMK hit retest inactive
COC(=O)Cc1c(O)ccn(Cc2cccc3ccccc23)c1=O	none (no result: b-catenin transl, ROMK mod)
O=C(CCC1CCCN(c2ncccn2)C1)NCc1ccc(F)c(F)c1 (stereo unspecified)	none (no result: INS promoter inh)
O=C(c1ccc(-c2cc(Cl)ccc2Cl)o1)N1CCOCC1	ROMK mod -3.5 | ROMK hit retest 0.063
CC1(C)CC(N=C2C([N+](=O)[O-])=CC=C3C2=NC2(CCCCC2)N3O)CC(C)(C)N1	none (no result: MT stabilizer, INS promoter inh, ROMK mod) | ROMK hit retest inactive
O=C(CCCCCN1C(=O)CCC1=O)Nc1ccc(Cl)c(C(F)(F)F)c1	none
O=C1N=C(N2CCOCC2)S/C1=C/c1ccc(-c2ccccc2Cl)o1	none (no result: ROMK mod) | ROMK hit retest 0.056
CCN(CC)CC(=O)Nc1ccc(-c2nc3cc(NC(=O)CN(CC)CC)ccc3o2)cc1	none (no result: INS promoter inh, ROMK mod)
Cc1cc(C)cc(N(CC(=O)NCCSCc2ccccc2)S(C)(=O)=O)c1	none
COc1cc2c(cc1OC)CN(C(=O)c1ccc3nc[nH]c3c1)CC2	MT stabilizer 18, b-catenin transl 82, ROMK mod 3.4 (no result: INS promoter inh) | ROMK hit retest inactive
COc1ccc2c(n1)Sc1nc3ccccc3nc1N2	HSV augment inconclusive (no result: MT stabilizer, INS promoter inh, ROMK mod) | ROMK hit retest 0.057
CC/C(=C\c1oc2cc3ccccc3cc2[n+]1CC)Nc1ccccc1	none (no result: INS promoter inh, ROMK mod) | ROMK hit retest 0.055
O=P(c1ccccc1)(c1ccccc1)C(O)c1ccco1 (stereo unspecified)	ROMK mod 2.2 | ROMK hit retest inactive
O=C(Nc1ccc2snnc2c1)N1CCOCC1	none (no result: INS promoter inh, ROMK mod) | ROMK hit retest inconclusive
OC1(c2ccccc2)CCN(Cc2ccccc2)C2CCCCC21 (stereo unspecified)	ROMK mod -4.48 | ROMK hit retest 0.0669
Cc1nc(SCC(=O)N(C)Cc2ccco2)c2c(C)c(C)sc2n1	none (no result: INS promoter inh, ROMK mod) | ROMK hit retest inactive
Cc1ccc(NC(=O)CCc2ccc(S(=O)(=O)N3CCOCC3)cc2)c(C)c1	ROMK mod 3.2 (no result: b-catenin transl) | ROMK hit retest inactive
COc1ccccc1-c1cc(-c2cc(Cl)ccc2O)n[nH]1	none (no result: INS promoter inh) | ROMK hit retest inconclusive
CC1(C)CC(O)(CNCc2ccc3c(c2)OCO3)CCO1 (stereo unspecified)	none (no result: ROMK mod)
C/C(=C/C(=O)O)C(=O)Nc1cccc(C(F)(F)F)c1	none
O=C(CSCC(=O)N1CCCCC1)Nc1nc(-c2ccc(Cl)s2)cs1	none (no result: INS promoter inh, ROMK mod) | ROMK hit retest inconclusive
N#Cc1c(C(F)(F)F)cc(-c2cccs2)nc1SCc1ccc(Cl)nc1	none (no result: ROMK mod)
Fc1ccc(Nc2nnc(C(F)(F)F)s2)cc1Cl	none (no result: MT stabilizer, INS promoter inh, ROMK mod) | ROMK hit retest 0.062
O=C(Cn1ncc(Cl)c(Cl)c1=O)N1CCN(Cc2ccccc2)CC1	none
Oc1c(C=Nc2ccccc2Cl)[nH]c2ccccc12	none (no result: MT stabilizer, INS promoter inh, ROMK mod)
COc1cccc(C2C(C(=O)c3sc(C)nc3C)=C(O)C(=O)N2CCN(C)C)c1OC (stereo unspecified)	none (no result: MT stabilizer, HSV augment, INS promoter inh, ROMK mod)
Cc1cccc(-c2nc(CSCC(=O)N3CCN(c4ccccn4)CC3)c(C)o2)c1	ROMK mod -4.3 (no result: b-catenin transl) | ROMK hit retest 0.053
CC(C)c1nc(CN(C)C(=O)N[C@H](C(=O)N[C@@H](Cc2ccccc2)C[C@H](O)[C@H](Cc2ccccc2)NC(=O)OCc2cncs2)C(C)C)cs1	none (no result: MT stabilizer, INS promoter inh, ROMK mod)
CCCCN1C(=O)C2C(c3ccc(OC)cc3O)NC(CC(C)C)(C(=O)O)C2C1=O (stereo unspecified)	none (no result: b-catenin transl, INS promoter inh, ROMK mod) | ROMK hit retest inactive
N#C/C(=C\c1cn[nH]c1-c1ccccc1)C(=O)NC1CCCCCC1	none (no result: b-catenin transl, ROMK mod)
CN=C1S/C(=C\c2cn(CC(=O)OC)c3ccccc23)C(=O)N1C	ROMK mod 0.78 | ROMK hit retest inactive
Cc1ccc(NC(=O)COC(=O)CCc2ccc(S(=O)(=O)N3CCOCC3)cc2)c(C)c1	none
Cc1noc(C)c1CSCC(=O)N1CCN(c2ccc([N+](=O)[O-])cc2)CC1	ROMK mod -4.3 (no result: b-catenin transl) | ROMK hit retest 0.042
